Assay outcomes (PubChem BioAssay)
HCV NS3 hel inh – HCV NS3 helicase inhibition | NS3 helicase DNA unwinding, Cy5 molecular beacon fluorescence | inhibition, % at 10.9 µM | 0.56% of 290,000 active;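 active means inhibition above the mean of all tested compounds plus 3 SD, set per campaign, cut at about 35% in these data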
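Control set: DMSO versus 110 µM thioflavine S; Material: NS3 helicase fragment of HCV; Measured by: Cy5 fluorescence at 0 and 60 min, beacon hairpin quenching; Read-out basis: percent inhibition from t60/t0 fluorescence ratio; Times: reaction time 60 min, 25 °C; Repeats: single replicate; Compound dosing: single dose, 10.9 µM nominal final, DMSO 0.8% final.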
EBNA-1 inh – blocks EBNA-1 binding to DNA | 0.34% of 300,000 active | inhibition, % at 14.8 µM | EBNA-1 DNA binding, fluorescence polarization | AID 1950; in the data active means inhibition above about 28%
PfM18AAP inh – PfM18AAP enzyme inhibition | recombinant PfM18AAP, H-Glu-NHMec fluorogenic cleavage | inhibition, % at 7.35 µM | 1.2% of 290,000 active | AID 1822;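 active means inhibition above the campaign mean inhibition over all tested compounds plus 3 SD, cut at about 28% in these data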
core dimer inh – blocks dimerization of HCV core protein; 0.33% of 300,000 active; inhibition, % at 5 µM; TR-FRET GST/Flag-core106 dimerization, 1536-well;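 active means inhibition above the mean of all tested compounds plus 3 SD, set per screening campaign, cut at about 45% in these data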
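System: GST/Flag-tagged HCV core106 proteins. Incubation: compound-protein-antibody incubation 4 h at 22.5 °C. Technique: HTRF with 340 nm excitation, 617/671 nm emission. Medium: KF-containing HEPES buffer, pH 7.45, DTT, CHAPS, BSA. Read-out: inhibition (%) from 671 over 617 nm ratio. Also added: Eu(K)-anti-GST 90 ng/mL plus XL665-anti-Flag 1 µg/mL.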
ZTA counter – counter-screen for EBNA-1 inhibitors: inhibitors of Epstein-Barr virus ZTA | P03206 | ZTA-DNA binding, fluorescence polarization | inhibition, % at 11 µM | 0.15% of 320,000 active | AID 2234; in the data active means inhibition above about 33%
Target sequence (P03206 whole entry, looked up): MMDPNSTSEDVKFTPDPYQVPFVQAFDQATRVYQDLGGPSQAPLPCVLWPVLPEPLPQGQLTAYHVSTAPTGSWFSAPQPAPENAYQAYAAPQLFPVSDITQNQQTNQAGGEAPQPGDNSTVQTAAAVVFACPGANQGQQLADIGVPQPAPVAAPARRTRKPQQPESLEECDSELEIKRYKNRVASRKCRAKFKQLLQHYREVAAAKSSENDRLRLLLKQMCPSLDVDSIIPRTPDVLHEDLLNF
ALR H2O2 inh – inhibitors of human sulfhydryl oxidase ALR; purified ALR, DTT oxidation, H2O2 HRP-luminol luminescence; AID 485317; inhibition, % (no concentration beside the values); P55789; 3.8% of 290,000 active;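 active means mean replicate inhibition above about 79%, with every replicate also reaching it, limit read from the data; inconclusive means only one of the two criteria met; inactive means mean below limit and not every replicate reaching it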
Target sequence (P55789 whole entry, looked up): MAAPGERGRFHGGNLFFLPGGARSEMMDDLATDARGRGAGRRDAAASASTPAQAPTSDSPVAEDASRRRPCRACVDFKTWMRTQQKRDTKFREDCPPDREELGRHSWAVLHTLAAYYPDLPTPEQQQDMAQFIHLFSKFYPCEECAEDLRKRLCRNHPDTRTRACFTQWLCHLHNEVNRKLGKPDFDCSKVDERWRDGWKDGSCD
A number is an active result; i = inactive; ? = inconclusive; nt = no result given. The list is not random: actives were taken first. Their share in the collection is about 5.2%.

SMILES	HCV NS3 hel inh	EBNA-1 inh	PfM18AAP inh	core dimer inh	ZTA counter	ALR H2O2 inh
CC(C)NC(=O)CSc1c2c(nc3ccccc13)CCCC2	i	i	i	i	i	76
COc1ccc(-c2nsc(SCC(=O)NCC3CCCO3)n2)cc1 (centres undefined)	i	i	i	i	i	95
C/C(=N\Nc1ccccn1)c1ccc2c(c1)OCO2	i	i	i	i	i	i
C/C(=N\Nc1nc2ccccc2[nH]1)c1ccc2c(c1)OCO2	i	i	i	i	i	100
CC1CCc2nc(/C(C#N)=C/c3ccncc3)sc2C1 (centres undefined)	i	i	i	i	i	98
Cn1c2ccccc2c(=O)c2c(=O)n(Cc3ccco3)c(-c3ccc(F)cc3)nc21	i	i	i	i	i	i
CCOC(=O)c1ccc(-n2c(N)c(C(=O)NCc3ccco3)sc2=S)cc1	i	i	i	i	i	i
COc1cccc(C2C(C(=O)c3cc4cccc(OC)c4o3)=C(O)C(=O)N2c2cc(C)on2)c1OC (centres undefined)	i	i	i	i	i	i
COc1ccc(N2CCN(C(c3ccc4ncccc4c3)c3nnnn3C(C)C)CC2)cc1 (centres undefined)	i	i	i	i	i	76.3
O=C(OCC(=O)N1CCN(C(=O)c2ccco2)CC1)c1cc(-c2ccc(Cl)c(Cl)c2Cl)nc2ccccc12	i	i	i	i	i	nt
Cc1cccc(Nc2nc(-c3ccccn3)cs2)n1	i	i	i	i	i	88.8
CC(=O)Oc1ccc(N2C(=O)C3C(C2=O)C(C(=O)c2ccc(Cl)cc2)N2CCCC32)cc1 (centres undefined)	i	i	i	i	i	i
Cc1ccc(/C=C2\SC(N3CCN(C(c4ccccc4)c4ccccc4)CC3)=NC2=O)o1	i	i	i	60	i	i
CN(C)C(=O)c1ccc(NC(=O)c2cccc(S(=O)(=O)N3CCCc4ccccc43)c2)cc1	nt	i	nt	i	i	98
O=C(O)CN1CCCCCC1=O	i	i	i	i	i	i
COc1cccc(-n2ccnc2SCC(=O)Nc2cc(C)on2)c1	i	i	i	i	i	83
CCOc1cccc(-c2c(C(=O)N/N=C/c3cccs3)nnn2-c2nonc2N)c1	i	i	i	i	i	i
Cn1nc(C(=O)NCC2COc3ccccc3O2)c2ccccc2c1=O (centres undefined)	nt	nt	nt	nt	i	i
Cc1nc2sccn2c(=O)c1S(=O)(=O)Nc1ccc(N2CCN(C)CC2)cc1	i	i	i	i	i	97
N#Cc1c(-c2cccc(Cl)c2)[nH]c(=S)[nH]c1=O	i	i	i	i	i	80
CCOc1c(O)ccc(/C=C2\SC(=S)NC2=O)c1[N+](=O)[O-]	i	i	37.0	i	i	98.6
CCOC(=O)c1c(-c2ccc(F)cc2)csc1NC(=O)C1CC=CCC1C(=O)O (centres undefined)	i	i	i	i	i	?
N#CC1=C(N)Nc2ncnn2C1c1ccc([N+](=O)[O-])cc1 (centres undefined)	i	i	i	i	i	i
COc1cccc(C2Nc3c(F)cc(Br)cc3C3C=CCC32)c1OC (centres undefined)	i	i	i	i	i	i
Cc1cc(C)c(C)c(S(=O)(=O)Nc2ccccc2N2CCOCC2)c1C	nt	nt	nt	nt	nt	i
SMILES	HCV NS3 hel inh	EBNA-1 inh	PfM18AAP inh	core dimer inh	ZTA counter	ALR H2O2 inh
COc1ccc(-n2c(=O)c3c4c(sc3n3c(=S)[nH]nc23)CCCC4)cc1	i	i	i	i	i	96
COC(=O)c1cc(NC(=O)COC(=O)C2CCC2)cc(C(=O)OC)c1	nt	i	nt	i	i	i
CCOC(=O)c1ccc(NC(=O)CSc2nc(C)cc(=O)[nH]2)cc1	i	i	i	63	i	99
COc1ccc(C(=O)NCCCNC(=O)c2ccc(C)nc2)cc1	i	i	i	i	i	nt
CC(C)(O)C#Cc1ccc(C(=O)NCc2ccccc2F)cc1	i	i	i	i	i	i
COc1cc(C2C(C(=O)c3ccc(C)o3)=C(O)C(=O)N2c2cc(C)on2)ccc1O (centres undefined)	i	i	28	i	i	i
COc1cccc(C2Nc3ccc4ccccc4c3C3=C2C(=O)CC(C)(C)C3)c1OCC(=O)O (centres undefined)	i	i	i	i	i	i
O=C(O)c1ccc(/C=C2\SC(=S)N(NC(=O)c3ccccc3)C2=O)cc1	i	i	i	i	i	i
